The source of these data is ChEMBL document CHEMBL1156973, “(-)-Carbodine: enantiomeric synthesis and in vitro antiviral activity against various strains of influenza virus including H5N1 (avian influenza) and novel 2009 H1N1 (swine flu)” (Bioorg Med Chem Lett, 2010).

For data set [1], the system named is H5N1 subtype. In words: Antiviral activity against Influenza A virus Gull/PA/4175/83/H5N1 infected MDCK cells assessed as inhibition of virus-induced cytopathic effect after 3 days. The format is functional, organism-based, Influenza A virus (A/gull/Pennsylvania/4175/83(H5N1)). As to conditions: Influenza A virus, MDCK, 72 h.
Data set [2] relates to H5N1 subtype. In words: Antiviral activity against Influenza A virus Hong Kong/213/2003/H5N1 infected MDCK cells assessed as inhibition of virus-induced cytopathic effect after 3 days. The format is functional, organism-based, Influenza A virus (A/Hong Kong/213/2003(H5N1)). To be noted: 72 h.
Data set [3] is described as follows: Selectivity ratio of IC50 for MDCK cells to EC90 for Influenza B virus Malaysia/2506/2004 by virus yield reduction assay. The format is ADME, cell-based. To be noted: dog; for selectivity ratio: MDCK cells. In short, it runs like this: (§1)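 IC50 (50% inhibition of uninfected MDCK cells) divided by EC90 (concentration reducing the infectious virus titer by 90% in the yield reduction assay).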

Data set [4] in a line: Selectivity ratio of IC50 for MDCK cells to EC90 for Influenza A virus Hong Kong/213/2003/H5N1 by virus yield reduction assay. The format is ADME, cell-based. To be noted: dog, MDCK cells. In short, it runs like this: as §1
For data set [5], the system named is H5N1 subtype. In words: Antiviral activity against Influenza A virus Hong Kong/213/2003/H5N1 infected MDCK cells after 3 days by virus yield reduction assay. To be noted: Influenza A virus, MDCK, 72 h. The format is functional, Influenza A virus (A/Hong Kong/213/2003(H5N1)).
Data set [6] can be described thus: Selectivity ratio of IC50 for MDCK cells to EC90 for Influenza A virus Duck/MN/1525/81/H5N1 by virus yield reduction assay. The format is ADME, cell-based. To be noted: dog, MDCK cells. In short, it runs like this: as §1
A short description of data set [7]: Selectivity ratio of IC50 for MDCK cells to EC50 for Influenza A virus California/07/2009 /H1N1 by neutral red dye uptake assay. The format is ADME, cell-based. As to conditions: dog, MDCK cells; read-out: Ratio IC50/EC50. The method, boiled down: (§2)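 Neutral red uptake in MDCK cells: IC50 (50% inhibition of uninfected cells) divided by EC50 (50% inhibition of virus effect), both from replicate serial-dilution assays.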

Data set [8] can be described thus: Selectivity ratio of IC50 for MDCK cells to EC50 for Influenza A virus Hong Kong/213/2003/H5N1 by neutral red dye uptake assay. The format is ADME, cell-based. As to conditions: dog; for selectivity ratio: MDCK cells, read-out: Ratio IC50/EC50. In short, it runs like this:
as §2

For another data set, the system named is Influenza B virus. In words: Antiviral activity against Influenza B virus Malaysia/2506/2004 infected MDCK cells after 42 to 46 hrs by neutral red dye uptake assay. The format is functional, organism-based, B/Malaysia/2506/2004. As to conditions: Influenza B virus, B/Malaysia/2506/2004, MDCK. The method, boiled down: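 Triplicate MDCK wells got serial compound dilutions, then ≤300 CCID50 of virus, with the same inoculum for all replicates. Antiviral effect was read by neutral red dye uptake. EC50 is the concentration giving 50% inhibition of the virus effect, as the mean of triplicates.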

Another data set deals with Influenza A virus. The data set can be described thus: Antiviral activity against Influenza A virus California/07/2009 /H1N1 infected MDCK cells assessed as inhibition of virus-induced cytopathic effect after 3 days. The format is functional, organism-based, A/California/07/2009(H1N1). As to conditions: Influenza A virus, A/California/07/2009(H1N1), MDCK, 72 h.
The nature of data set [9]: Selectivity ratio of IC50 for MDCK cells to EC50 for inhibition of virus-induced cytopathic effect of Influenza B virus Malaysia/2506/2004. As to conditions: dog, MDCK cells; read-out: Ratio IC50/EC50. The format is cell-based. In short, it runs like this: (§3)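 IC50 (50% inhibition of uninfected MDCK cells) divided by EC50 (concentration reducing virus-induced CPE by 50%, scored visually), both from replicate serial-dilution assays.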

For another data set, the system named is MDCK. In words: Cytotoxicity against MDCK cells after 3 days by neutral red dye uptake assay. The format is cell-based. As to conditions: Canis lupus familiaris, 72 h. The method, boiled down: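 Uninfected MDCK cells in replicate wells were exposed to serial compound dilutions and cell viability was read by neutral red uptake. IC50 is the drug concentration giving 50% cell inhibition without virus.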

A short description of data set [10]: Selectivity ratio of IC50 for MDCK cells to EC90 for Influenza A virus Gull/PA/4175/83/H5N1 by virus yield reduction assay. To be noted: dog. The format is ADME, cell-based. The method, boiled down:
as §1

The nature of data set [11]: Selectivity ratio of IC50 for MDCK cells to EC50 for Influenza A virus Wisconsin/67/2005/H3N2 by neutral red dye uptake assay. The format is ADME, cell-based. To be noted: dog; for selectivity ratio: MDCK cells, read-out: Ratio IC50/EC50. In short, it runs like this: as §2
Data set [12] is described as follows: Selectivity ratio of IC50 for MDCK cells to EC90 for Influenza A virus Vietnam/1203/ 2004H/H5N1 by virus yield reduction assay. The format is ADME, cell-based. To be noted: dog; for selectivity ratio: MDCK cells. The method, boiled down: as §1
Data set [13] in a line: Selectivity ratio of IC50 for MDCK cells to EC50 for Influenza A virus Duck/MN/1525/81/H5N1 by neutral red dye uptake assay. The format is ADME, cell-based. To be noted: dog; for selectivity ratio: MDCK cells, read-out: Ratio IC50/EC50. In short, it runs like this: as §2
The nature of data set [14]: Selectivity ratio of IC50 for MDCK cells to EC50 for inhibition of virus-induced cytopathic effect of Influenza A virus Hong Kong/213/2003/H5N1. The format is cell-based. To be noted: dog, read-out: Ratio IC50/EC50. The method, boiled down:
as §3

A short description of data set [15]: Selectivity ratio of IC50 for MDCK cells to EC50 for Influenza A virus Vietnam/1203/ 2004H/H5N1 by neutral red dye uptake assay. The format is ADME, cell-based. As to conditions: dog, MDCK cells; read-out: Ratio IC50/EC50. In short, it runs like this: as §2

For the molecule `Nc1ccn([C@@H]2C[C@H](CO)[C@@H](O)[C@H]2O)c(=O)n1`, the EC50 in the data set with H5N1 subtype [1] came out at 0.8 µM; in the data set with H5N1 subtype [2], 0.7 µM; in the data set on Influenza B virus it was 0.8 µM; with Influenza A virus it was 1.3 µM. The Ratio was more than 276 in [3] (mdck) and more than 73 in data set [12] (mdck). The selectivity ratio is more than 197 in data set [4]; more than 39 in data set [6]; more than 259 in data set [7]; more than 690 in data set [9]; more than 259 in [10]; more than 591 in data set [14]. Further, the selectivity ratio in data set [15] is more than 276. For the same molecule, in the data set with H5N1 subtype [5], the 90% effect level (EC90) was put at 2.1 µM. The results for the “Ratio IC50/EC50” value in data set [8] (mdck), in data set [11] (mdck) and in data set [13] (mdck) were more than 518, more than 207 and more than 207, respectively. Further, the half-maximal inhibitory concentration (IC50) in the data set with MDCK was more than 414 µM.
Consider `Nc1ccn([C@H]2C[C@@H](CO)[C@H](O)[C@@H]2O)c(=O)n1`, for which the concentration for a half-maximal effect (EC50) with H5N1 subtype [1] is more than 41 µM; with H5N1 subtype [2] it was more than 41 µM; in the data set with Influenza B virus, more than 41 µM; in the data set with Influenza A virus it was more than 414 µM. For the same molecule, the selectivity ratio in data set [3] is less than 10; in data set [4] it was less than 10; in [6] it was 1; in data set [7], 1; in data set [8] it was less than 10; in data set [9], less than 10. Besides, the selectivity ratio in data set [10] was less than 10; in data set [11] it was less than 10; in data set [12] it was less than 10; in data set [13] it was 1; in data set [14] it was less than 10; in data set [15] it was less than 10. In the data set on H5N1 subtype [5], this molecule yielded a 90% effect concentration (EC90) of more than 41 µM. In the data set on MDCK, the half-maximal inhibitory concentration (IC50) is more than 414 µM.
Consider `NC(=O)c1ncn([C@@H]2O[C@H](CO)[C@@H](O)[C@H]2O)n1` [RIBAVIRIN], for which the EC50 worked out at 23.6 µM in the data set with H5N1 subtype [1], 4.3 µM with H5N1 subtype [2], 19.5 µM in the data set with Influenza B virus and 11.2 µM in the data set with Influenza A virus. Further, the selectivity ratio in data set [3] is more than 59; in data set [4], more than 78; in [6], more than 30; in data set [7], more than 68; in data set [8] it was more than 139; in data set [9] it was more than 128. Moreover, the selectivity ratio is more than 65 in [10]; more than 65 in [11]; more than 113 in [12]; more than 40 in [13]; more than 305 in [14]; more than 94 in data set [15]. Moreover, the 90% effect level with H5N1 subtype [5] (EC90) was put at 16.8 µM. In the data set with MDCK, the IC50 is more than 1310 µM.
